Laboratory results from ChEMBL document CHEMBL1157908, “Macrocyclic pyridyl polyoxazoles: selective RNA and DNA G-quadruplex ligands as antitumor agents” (J Med Chem, 2010).

What was measured:
[1] = Cytotoxicity against wild type human KB3-1 cells by MTA assay; format: functional, cell-based; details: KB 3-1
Summary of the method: (§1)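 MTT microtiter assay. Cells were kept at 37 °C in 5% CO2 in RPMI with 10% heat-inactivated FBS, 2 mM L-glutamine and penicillin/streptomycin. Continuous exposure to a range of drug concentrations for four days, then MTT read-out. Drug-free control included. IC50 from at least two assays, each in six replicate wells.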

[2] = Cytotoxicity against human KBH5.0 cells expressing efflux transporter BCRP by MTA assay; format: functional, cell-based; details: KBH5.0 cell; summary of the method: as §1
[3] = Cytotoxicity against human RPMI8402 cells by MTA assay; format: functional, cell-based; details: RPMI 8402; summary of the method: as §1
[4] = Cytotoxicity against human KBV1 cells expressing MDR1 by MTA assay; format: functional, cell-based; details: KB-V1; summary of the method: as §1
[5] = test system: MIA PaCa-2; experiment: Cytotoxicity against human MIAPaCa2 cells; format: functional, cell-based
[6] = test system: Mus musculus; experiment: Toxicity in NCR nu/nu mouse xenografted with human MDA-MB-435 cells assessed as average body weight at 20 mg/kg, ip administered 3 times a week for 4 weeks measured on day 31 (RVb = 23.9 +/- 1 g); format: organism-based; design: dose 20 mg/kg, route intraperitoneal; details: in vivo, 672 h
[7] = test system: MDA-MB-435; experiment: Antitumor activity against human MDA-MB-435 cells xenografted in NCR nu/nu mouse at 20 mg/kg, ip administered 3 times a week for 4 weeks measured after 35 days post-implantation relative to control; format: functional; details: route intraperitoneal
Summary of the method: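 Female NCR/NU NU mice bearing sc flank MDA-MB-435 xenografts (1.5×10^6 cells), groups matched by tumor volume. Eight mice dosed ip at 20 mg/kg, 3× weekly for four weeks from day 0. Tumor volume (l × w^2)/2 measured by caliper at least twice weekly. % T/C = average treated volume over citrate-control volume.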

[8] = test system: Nucleic Acid; experiment: Thermal stabilization of […] poly(rA).poly(rU) duplex RNA assessed as change in transition temperature at 15 uM after 4 hrs by temperature-dependent spectrophotometry in presence of 150 mM K+ ions; format: nucleic-acid assay
[9] = test system: Nucleic Acid; experiment: Thermal stabilization of human G-quadruplex d[T2G3(T2AG3)3A] DNA assessed as change in transition temperature at 20 uM after 4 hrs by temperature-dependent spectrophotometry in presence of 150 mM K+ ions; format: nucleic-acid assay
Summary of the method: (§2)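 UV melting in 1 cm quartz cells. Sample held 5 μM strand of hTel DNA 24mer or AurA RNA 22mer, with ligand at 20 μM. Buffer 10 mM potassium phosphate pH 7.5 plus 132 mM KCl (150 mM K+ total). Nucleic acids preheated at 90 °C for 5 min and slowly cooled over 4 hr before use. AurA transition followed at 295 nm.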

[10] = test system: Nucleic Acid; experiment: Thermal stabilization of Salmon testes duplex DNA assessed as change in transition temperature at 15 uM after 4 hrs by temperature-dependent spectrophotometry in presence of 150 mM K+ ions; format: nucleic-acid assay; details: Salmonidae
Summary of the method: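 Salmon testes duplex DNA at 30 μM base pair with ligand at 15 μM. Buffer 10 mM potassium phosphate pH 7.5 with 132 mM KCl (150 mM K+). DNA preheated at 90 °C for 5 min and cooled slowly over 4 hr. Temperature-dependent absorbance recorded in 1 cm quartz cells.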

[11] = test system: Mus musculus; experiment: Toxicity in NCR nu/nu mouse xenografted with human MDA-MB-435 cells assessed as average body weight at an escalating dose of 25 to 42 mg/kg, ip administered on day 10 post-implantation followed by subsequent dose regimen of 3 times a week on alternative days for 3 weeks measured on day 24 (RVb = 22.5 +/- 1.5 g); format: organism-based; design: dose 25-42 mg/kg, route intraperitoneal; details: in vivo, 504 h
Summary of the method: (§3)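 Female NCR/NU NU mice with sc MDA-MB-435 flank xenografts. Seven mice dosed ip 3× weekly on alternate days, escalating weekly from 25 through 32 to 42 mg/kg. Controls received 150 μl 10 mM citrate. Individual body weights taken at least twice weekly. Average ± standard deviation given for days 17, 24, 31 and 35.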

[12] = test system: Mus musculus; experiment: Toxicity in NCR nu/nu mouse xenografted with human MDA-MB-435 cells assessed as average body weight at an escalating dose of 25 to 42 mg/kg, ip administered on day 10 post-implantation followed by subsequent dose regimen of 3 times a week on alternative days for 3 weeks measured on day 31 (RVb = 23.9 +/- 1 g); format: organism-based; design: dose 25-42 mg/kg, route intraperitoneal; details: in vivo, 504 h; summary of the method: as §3
[13] = test system: Nucleic Acid; experiment: Thermal stabilization of r[AG4CG2CUG2UCG2AGUG2C] sequence of quadruplex RNA assessed as change in transition temperature at 20 uM after 4 hrs by temperature-dependent spectrophotometry in presence of 150 mM K+ ions; format: nucleic-acid assay; summary of the method: as §2
[14] = test system: MDA-MB-435; experiment: Antitumor activity against human MDA-MB-435 cells xenografted in NCR nu/nu mouse at an escalating dose of 25 to 42 mg/kg, ip administered on day 10 post-implantation followed by subsequent dose regimen of 3 times a week on alternative days for 3 weeks measured after 35 days relative to control; format: functional; details: dose mg/kg 25-42; route intraperitoneal
Summary of the method: (§4)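 Female NCR/NU NU mice, about 9 weeks old. Inoculated sc on the right flank with 1.5×10^6 MDA-MB-435 cells in 0.1 mL RPMI 1640. Groups of seven matched by tumor volume. Given ip 3× weekly on alternate days in escalating weekly doses. Control received 150 μl 10 mM citrate. Tumor volume (l × w^2)/2 measured by microcaliper at least twice weekly. % T/C = treated/control mean volume.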

[15] = test system: MDA-MB-435; experiment: Antitumor activity against human MDA-MB-435 cells xenografted in NCR nu/nu mouse assessed as tumor volume at an escalating dose of 25 to 42 mg/kg, ip administered on day 10 post-implantation followed by subsequent dose regimen of 3 times a week on alternative days for 3 weeks measured after 35 days (RVb = > 1350 mm'3); format: functional; details: dose mg/kg 25-42; route intraperitoneal; summary of the method: as §4
[16] = test system: Mus musculus; experiment: Toxicity in NCR nu/nu mouse xenografted with human MDA-MB-435 cells assessed as average body weight at an escalating dose of 25 to 42 mg/kg, ip administered on day 10 post-implantation followed by subsequent dose regimen of 3 times a week on alternative days for 3 weeks measured on day 35 (RVb = 24.6 +/- 1.3 g); format: organism-based; design: dose 25-42 mg/kg, route intraperitoneal; details: in vivo, 504 h; summary of the method: as §3
[17] = test system: Mus musculus; experiment: Toxicity in NCR nu/nu mouse xenografted with human MDA-MB-435 cells assessed as average body weight at an escalating dose of 25 to 42 mg/kg, ip administered on day 10 post-implantation followed by subsequent dose regimen of 3 times a week on alternative days for 3 weeks measured on day 17 (RVb = 22 +/- 1.8 g); format: organism-based; design: dose 25-42 mg/kg, route intraperitoneal; details: in vivo, 504 h; summary of the method: as §3

| SMILES | IC50 [1] [nM] | IC50 [2] [nM] | IC50 [3] [nM] | IC50 [4] [nM] | further results |
| --- | --- | --- | --- | --- | --- |
| O=C1NCc2cccc(c2)CNC(=O)c2coc(n2)-c2coc(n2)-c2cc(OCCCN3C(=O)c4ccccc4C3=O)cc(n2)-c2nc(co2)-c2nc1co2 | 400 | > 10000 | 4500 | > 10000 |  |
| O=C1NCc2cccc(n2)CNC(=O)c2coc(n2)-c2coc(n2)-c2cccc(n2)-c2nc(co2)-c2nc1co2 | > 5000 | > 5000 | > 5000 | > 5000 |  |
| O=C(NCCc1cc2cc(c1)CNC(=O)c1coc(n1)-c1coc(n1)-c1cc(OCCCN3C(=O)c4ccccc4C3=O)cc(n1)-c1nc(co1)-c1nc(co1)C(=O)NC2)OCc1ccccc1 | > 10000 | > 10000 | > 10000 | > 10000 |  |
| O=C1NCc2cc(Br)cc(c2)CNC(=O)c2coc(n2)-c2coc(n2)-c2cc(Br)cc(n2)-c2nc(co2)-c2nc1co2 | > 10000 | > 10000 | > 10000 | > 10000 |  |
| O=C1NCc2cc(CCNC(=O)C(F)(F)F)cc(c2)CNC(=O)c2coc(n2)-c2coc(n2)-c2cccc(n2)-c2nc(co2)-c2nc1co2 | 70 | > 10000 | 170 | > 10000 |  |
| CC(C)[C@@H]1NC(=O)c2coc(n2)-c2coc(n2)-c2coc(n2)[C@H](C(C)C)NC(=O)c2coc(n2)-c2coc(n2)-c2coc1n2 [HEXAOXAZOLE DIVALINE] | 400 | 500 | 600 | 8500 | IC50 [5]: 500 nM |
| NCCCOc1cc2nc(c1)-c1nc(co1)-c1nc(co1)C(=O)NCc1cccc(c1)CNC(=O)c1coc(n1)-c1coc-2n1 | 3000 | > 10000 | 5000 | > 10000 |  |
| O=C1NCc2cc(Br)cc(c2)CNC(=O)c2coc(n2)-c2coc(n2)-c2cccc(n2)-c2nc(co2)-c2nc1co2 | 60 | 1000 | 300 | > 10000 |  |
| O=C1NCCNCCNC(=O)c2coc(n2)-c2coc(n2)-c2cccc(n2)-c2nc(co2)-c2nc1co2 | 4000 | > 10000 | > 10000 | > 10000 |  |
| O=C1NCc2cc(Br)cc(c2)CNC(=O)c2coc(n2)-c2coc(n2)-c2cc(OCCCN3C(=O)c4ccccc4C3=O)cc(n2)-c2nc(co2)-c2nc1co2 | 1000 | > 10000 | 1000 | > 10000 |  |
| CCc1c2c(nc3ccc(OC(=O)N4CCC(N5CCCCC5)CC4)cc13)-c1cc3c(c(=O)n1C2)COC(=O)[C@]3(O)CC [IRINOTECAN] |  |  |  |  | Activity [6]: 18.4 g; T/C [7]: 6.1% |
| O=C1NCc2cccc(c2)CNC(=O)c2coc(n2)-c2csc(n2)-c2cccc(n2)-c2nc(co2)-c2nc1co2 | 260 | > 10000 | 1000 | > 10000 |  |
| O=C1NCc2cccc(c2)CNC(=O)c2coc(n2)-c2coc(n2)-c2cccc(n2)-c2nc(co2)-c2nc1co2 | 1200 | 1500 | 1050 | 4500 | deltaT [8]: 0 °C; deltaT [9]: 7.5 °C; deltaT [10]: 0 °C |
| O=C1NCc2cccc(c2)CNC(=O)c2coc(n2)-c2csc(n2)-c2cccc(n2)-c2nc(cs2)-c2nc1co2 | > 10000 | > 10000 | > 10000 | > 10000 | deltaT [8]: 0 °C; deltaT [9]: 0 °C; deltaT [10]: 0 °C |
| O=C1NCc2cccc(c2)CNC(=O)c2coc(n2)-c2coc(n2)-c2cc(Br)cc(n2)-c2nc(co2)-c2nc1co2 | 150 | 1000 | 300 | 2000 |  |
| NCCc1cc2cc(c1)CNC(=O)c1coc(n1)-c1coc(n1)-c1cccc(n1)-c1nc(co1)-c1nc(co1)C(=O)NC2 | 30 | 140 | 90 | > 10000 | deltaT [8]: 0.5 °C; deltaT [9]: 21 °C; deltaT [10]: 0 °C |
| O=C(NCCc1cc2cc(c1)CNC(=O)c1coc(n1)-c1coc(n1)-c1cccc(n1)-c1nc(co1)-c1nc(co1)C(=O)NC2)OCc1ccccc1 | 120 | > 10000 | 120 | > 10000 |  |
| O=C(NCCc1cc2cc(c1)CNC(=O)c1coc(n1)-c1coc(n1)-c1cc(Br)cc(n1)-c1nc(co1)-c1nc(co1)C(=O)NC2)OCc1ccccc1 | 600 | > 10000 | 1000 | > 10000 |  |
| CN(C)CCc1cc2cc(c1)CNC(=O)c1coc(n1)-c1coc(n1)-c1cccc(n1)-c1nc(co1)-c1nc(co1)C(=O)NC2 | 40 | 550 | 180 | > 10000 | deltaT [8]: 0.5 °C; Activity [11]: 20.2 g; Activity [12]: 20.9 g; deltaT [13]: 37 °C; T/C [14]: 27.7%; Activity [15]: <400 mm3; Activity [16]: 21.2 g; deltaT [9]: 20.5 °C; deltaT [10]: 0 °C; Activity [17]: 19.7 g |
